{"source": "ChEMBL document CHEMBL1141647", "about": "“Novel ofloxacin derivatives: synthesis, antimycobacterial and toxicological evaluation” (Bioorg Med Chem Lett, 2008)"}
{"tested_on": "Mycobacterium tuberculosis", "experiment": "Antimycobacterial activity against multidrug resistant Mycobacterium tuberculosis by agar dilution method", "type": "functional", "how_it_was_run": "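MIC99 was taken as the lowest concentration giving complete inhibition of bacterial growth.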", "units": {"MIC99": "µM"}}
{"smiles": "COc1cc2c(cc1OC)CN(c1c(F)c([N+](=O)[O-])c3c(=O)c(C(=O)O)cn4c3c1OCC4C)CC2", "note": "(stereo not given)", "MIC99": 3.12}
{"smiles": "CC1COc2c(N3CCSCC3)c(F)c([N+](=O)[O-])c3c(=O)c(C(=O)O)cn1c23", "note": "(stereo not given)", "MIC99": 1.91}
{"smiles": "CC1COc2c(N3CCN(C(=O)c4ccco4)CC3)c(F)c([N+](=O)[O-])c3c(=O)c(C(=O)O)cn1c23", "note": "(stereo not given)", "MIC99": 1.6}
{"smiles": "CC1COc2c(N3CCc4ccccc4C3C(=O)NC(C)(C)C)c(F)cc3c(=O)c(C(=O)O)cn1c23", "note": "(stereo not given)", "MIC99": 3.16}
{"smiles": "CC1CN(c2c(F)c([N+](=O)[O-])c3c(=O)c(C(=O)O)cn4c3c2OCC4C)CC(C)O1", "note": "(stereo not given)", "MIC99": 3.7}
{"smiles": "CC1COc2c(N3CCc4ccccc4C3C(=O)NC(C)(C)C)c(F)c([N+](=O)[O-])c3c(=O)c(C(=O)O)cn1c23", "note": "(stereo not given)", "MIC99": 1.45}
{"smiles": "CC1COc2c(N3CCN(C)C(c4ccccc4)C3)c(F)c([N+](=O)[O-])c3c(=O)c(C(=O)O)cn1c23", "note": "(stereo not given)", "MIC99": 3.23}
{"smiles": "CC1COc2c(N3CCC4(CC3)OCCO4)c(F)c(N)c3c(=O)c(C(=O)O)cn1c23", "note": "(stereo not given)", "MIC99": 3.72}
{"smiles": "CC1COc2c(N3CCC4(CC3)OCCO4)c(F)cc3c(=O)c(C(=O)O)cn1c23", "note": "(stereo not given)", "MIC99": 0.09}
{"smiles": "CC1CN(c2c(F)cc3c(=O)c(C(=O)O)cn4c3c2OCC4C)CC(C)O1", "note": "(stereo not given)", "MIC99": 8.3}
{"smiles": "CC1COc2c(N3CCN(C)CC3)c(F)cc3c(=O)c(C(=O)O)cn1c23", "note": "(stereo not given) [OFLOXACIN]", "MIC99": 34.6}
{"smiles": "CC1COc2c(N3CCN(C(=O)C4COc5ccccc5O4)CC3)c(F)c([N+](=O)[O-])c3c(=O)c(C(=O)O)cn1c23", "note": "(stereo not given)", "MIC99": 1.41}
{"smiles": "CC1COc2c(N3CCN(Cc4ccc5c(c4)OCO5)CC3)c(F)c([N+](=O)[O-])c3c(=O)c(C(=O)O)cn1c23", "note": "(stereo not given)", "MIC99": 5.95}
{"smiles": "CC1COc2c(N3CCn4cc(C(=O)O)nc4C3)c(F)cc3c(=O)c(C(=O)O)cn1c23", "note": "(stereo not given)", "MIC99": 0.44}
{"smiles": "CC1COc2c(N3CCC(n4c(=O)[nH]c5cc(Cl)ccc54)CC3)c(F)c([N+](=O)[O-])c3c(=O)c(C(=O)O)cn1c23", "note": "(stereo not given)", "MIC99": 0.34}
{"smiles": "COc1cc2c(cc1OC)CN(c1c(F)cc3c(=O)c(C(=O)O)cn4c3c1OCC4C)CC2", "note": "(stereo not given)", "MIC99": 3.43}
{"smiles": "CC1COc2c(N3CCC4(CC3)OCCO4)c(F)c([N+](=O)[O-])c3c(=O)c(C(=O)O)cn1c23", "note": "(stereo not given)", "MIC99": 0.09}
{"smiles": "CC1COc2c(N3CCC(n4c(=O)[nH]c5cc(Cl)ccc54)CC3)c(F)cc3c(=O)c(C(=O)O)cn1c23", "note": "(stereo not given)", "MIC99": 0.76}
{"smiles": "CC1COc2c(N3CCC(O)(c4ccc(Cl)cc4)CC3)c(F)c([N+](=O)[O-])c3c(=O)c(C(=O)O)cn1c23", "note": "(stereo not given)", "MIC99": 3.01}
{"smiles": "CC1COc2c(N3CCn4cc(C(=O)O)nc4C3)c(F)c([N+](=O)[O-])c3c(=O)c(C(=O)O)cn1c23", "note": "(stereo not given)", "MIC99": 0.09}
{"smiles": "NNC(=O)c1ccncc1", "note": "[ISONIAZID]", "MIC99": 45.6}
{"smiles": "CC1COc2c(N3CCN(C(c4ccccc4)c4ccc(Cl)cc4)CC3)c(F)c([N+](=O)[O-])c3c(=O)c(C(=O)O)cn1c23", "note": "(stereo not given)", "MIC99": 2.63}
{"smiles": "CC1COc2c(N3CCSCC3)c(F)cc3c(=O)c(C(=O)O)cn1c23", "note": "(stereo not given)", "MIC99": 8.59}
{"smiles": "CC1COc2c(N3CCn4cc(C(=O)O)nc4C3)c(F)c(N)c3c(=O)c(C(=O)O)cn1c23", "note": "(stereo not given)", "MIC99": 1.76}
{"tested_on": "not listed separately", "experiment": "Selectivity index, Ratio of IC50 for human Vero cells to MIC99 for multidrug resistant Mycobacterium tuberculosis", "type": "functional"}
{"smiles": "CC1COc2c(N3CCn4cc(C(=O)O)nc4C3)c(F)c([N+](=O)[O-])c3c(=O)c(C(=O)O)cn1c23", "note": "(stereo not given)", "Selectivity index": ">1467"}
